The text below walks through data of article PMC9933479 (ACS Omega, 2023).

What all share (experiment): MTT assay, cytotoxicity/growth inhibition
(Tetrazolium assays rely on reduction of a dye to a coloured formazan, in cell work by metabolically active cells.)

For data set [1], the system named is PC-3 (prostate carcinoma). It counts as cell-based. The note with it: Homo sapiens; for inhibition at 20 µM: 48 h, read-out: Cytotoxic Activity (% Growth Inhibition). In outline: (§1)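 Cells were grown in RPMI (A549, HCT-116, PC-3) or DMEM (MCF-7) with 10% FBS at 37 °C and 5% CO2. Seeding per well was […] and PC-3 8 × 10^4 cells. […] MTT 250 μg/mL, 4 h; DMSO; A570; triplicate; mean ± SE.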

For the next data set, the system named is MCF-7 (breast carcinoma). It counts as cell-based. To be noted: Homo sapiens; for IC50: MCF7; for inhibition at 20 µM: MCF7, 48 h, read-out: Cytotoxic Activity (% Growth Inhibition). In outline: as §1
For a further data set, the system named is A549 (lung carcinoma). Format: cell-based, human. The note with it: for IC50 / inhibition at 20 µM: Homo sapiens; for IC50: A549; for inhibition at 20 µM: A549, 48 h. In outline: as §1
Data set [2] has as its system HCT-116 (colon carcinoma). Format: cell-based. The note with it: Homo sapiens; for IC50: HCT-116; for inhibition at 20 µM: HCT-116, 48 h, read-out: Cytotoxic Activity (% Growth Inhibition). In outline:
as §1

[3] abbreviates: read-out: Cytotoxic Activity (% Growth Inhibition), A549, 20 μM concentration, MTT, 48 h.

Like-named read-outs stand apart in the source and are kept apart here.

For the compound `C[C@]1(CO)C2CC=C(COC(=O)Cc3ccc(Cl)c(Cl)c3)[C@@H](/C=C/C3=CCOC3=O)[C@]2(C)CC[C@H]1O` (stereo partly drawn) [Compound 9v, ((1S,5R,6R,8aR)-6-Hydroxy-5-(hydroxymethyl)-5,8a-dimethyl-1-((E)-2-(2-oxo-2,5-dihydrofuran-3-yl)vinyl)-1,4,4a,5,6,7,8,8a-octahydronaphthalen-2-yl)methyl 2-(3,4-Dichlorophenyl)acetate], the 50% inhibitory concentration (IC50) is > 20 µM in data set [1], > 20 µM with MCF-7 (breast carcinoma), 7.5 µM with A549 (lung carcinoma) and > 20 µM in data set [2]. The inhibition at 20 µM in data set [1] amounted to 26.5 ± 0.54%; with MCF-7 (breast carcinoma) it was 29 ± 0.78%; in the data set on A549 (lung carcinoma) (setting [3]), 72%; in data set [2], 5.7 ± 6.1%. Besides, the “Cytotoxic Activity (% Growth Inhibition)” value in the data set with A549 (lung carcinoma) (A549, 20 μM concentration, MTT, 48 h, 20 µM) is recorded as 72.7 ± 0.54%.

Consider `C[C@@]12COC(c3ccccc3)O[C@@H]1CC[C@]1(C)C2CC=C(COC(=O)c2cccc(Cl)c2)[C@H]1/C=C/C1=CCOC1=O` (stereo partly drawn) [Compound 8d, ((4aR,6aR,7S,10bR)-6a,10b-Dimethyl-7-((E)-2-(2-oxo-2,5-dihydrofuran-3-yl)vinyl)-3-phenyl-4a,5,6,6a,7,10,10a,10b-octahydro-1H-naphtho[2,1-d][1,3]dioxin-8-yl)methyl 3-Chlorobenzoate], for which the inhibition at 20 µM in data set [1] is 0%; in the data set with MCF-7 (breast carcinoma) it was 2.4 ± 0.084%; with A549 (lung carcinoma) (setting [3]), 30.11 ± 0.11%; in data set [2], 0%.

Turning to `CCCCCCCCCC(=O)OCC1=CCC2[C@]3(C)COC(c4ccccc4)O[C@@H]3CC[C@@]2(C)[C@@H]1/C=C/C1=CCOC1=O` (stereo partly drawn) [Compound 8x, ((4aR,6aR,7S,10bR)-6a,10b-Dimethyl-7-((E)-2-(2-oxo-2,5-dihydrofuran-3-yl)vinyl)-3-phenyl-4a,5,6,6a,7,10,10a,10b-octahydro-1H-naphtho[2,1-d][1,3]dioxin-8-yl)methyl Decanoate], the inhibition at 20 µM is 39 ± 0.24% in data set [1], 45 ± 0.98% in the data set with MCF-7 (breast carcinoma), 49.7 ± 0.79% in the data set with A549 (lung carcinoma) (setting [3]) and 50.1 ± 0.4% in data set [2].

On to `C[C@@]12COC(c3ccccc3)O[C@@H]1CC[C@]1(C)C2CC=C(COC(=O)Cc2ccc(Cl)c(Cl)c2)[C@H]1/C=C/C1=CCOC1=O` (stereo partly drawn) [Compound 8v, ((4aR,6aR,7S,10bR)-6a,10b-Dimethyl-7-((E)-2-(2-oxo-2,5-dihydrofuran-3-yl)vinyl)-3-phenyl-4a,5,6,6a,7,10,10a,10b-octahydro-1H-naphtho[2,1-d][1,3]dioxin-8-yl)methyl 2-(3,4-Dichlorophenyl)acetate], for which the 50% inhibitory concentration (IC50) in data set [1] was 8.4 µM; with MCF-7 (breast carcinoma) it was > 20 µM; in the data set with A549 (lung carcinoma), > 20 µM; in data set [2], > 20 µM. In addition, the inhibition at 20 µM in data set [1] is 70.3 ± 0.54%; with MCF-7 (breast carcinoma), 34 ± 0.28%; in the data set with A549 (lung carcinoma) (setting [3]), 41.6 ± 0.98%; in data set [2] it was 12.5 ± 0.78%.

With `C[C@]1(CO)C2CC=C(COC(=O)Cc3ccc(I)cc3)[C@@H](/C=C/C3=CCOC3=O)[C@]2(C)CC[C@H]1O` (stereo partly drawn) [Compound 9r, ((1S,5R,6R,8aR)-6-Hydroxy-5-(hydroxymethyl)-5,8a-dimethyl-1-((E)-2-(2-oxo-2,5-dihydrofuran-3-yl)vinyl)-1,4,4a,5,6,7,8,8a-octahydronaphthalen-2-yl)methyl 2-(4-Iodophenyl)acetate], the inhibition at 20 µM in data set [1] stood at 10.6 ± 0.22%; in the data set with MCF-7 (breast carcinoma), 12 ± 0.96%; with A549 (lung carcinoma) (setting [3]), 2.4 ± 0.19%; in data set [2], 27.2 ± 0.48%.

Take `C[C@]1(CO)C2CC=C(COC(=O)Cc3ccccc3)[C@@H](/C=C/C3=CCOC3=O)[C@]2(C)CC[C@H]1O` (stereo partly drawn) [Compound 9o, ((1S,5R,6R,8aR)-6-Hydroxy-5-(hydroxymethyl)-5,8a-dimethyl-1-((E)-2-(2-oxo-2,5-dihydrofuran-3-yl)vinyl)-1,4,4a,5,6,7,8,8a-octahydronaphthalen-2-yl)methyl 2-Phenylacetate]: the inhibition at 20 µM stood at 15 ± 0.72% in data set [1], 29.2 ± 0.29% with MCF-7 (breast carcinoma), 43.4 ± 0.19% in the data set on A549 (lung carcinoma) (read-out: Cytotoxic Activity (% Growth Inhibition)) and 0% in data set [2].

As to `COc1ccc(C(=O)OCC2=CCC3[C@](C)(CO)[C@H](O)CC[C@@]3(C)[C@@H]2/C=C/C2=CCOC2=O)cc1Cl` (stereo partly drawn) [Compound 9l, ((1S,5R,6R,8aR)-6-Hydroxy-5-(hydroxymethyl)-5,8a-dimethyl-1-((E)-2-(2-oxo-2,5-dihydrofuran-3-yl)vinyl)-1,4,4a,5,6,7,8,8a-octahydronaphthalen-2-yl)methyl 3-Chloro-4-methoxybenzoate], the half-maximal inhibitory concentration (IC50) in data set [1] was 5.7 µM; in the data set on MCF-7 (breast carcinoma), 17.8 µM; in the data set with A549 (lung carcinoma), > 20 µM; in data set [2] it was > 20 µM. Besides, the inhibition at 20 µM in data set [1] amounted to 71.4 ± 0.56%; with MCF-7 (breast carcinoma), 47 ± 0.24%; with A549 (lung carcinoma) (setting [3]), 3.3 ± 0.63%; in data set [2] it was 27.5 ± 0.94%.

`C[C@@]12COC(c3ccccc3)O[C@@H]1CC[C@]1(C)C2CC=C(COC(=O)c2cccc(Br)c2)[C@H]1/C=C/C1=CCOC1=O` (stereo partly drawn) [Compound 8e, ((4aR,6aR,7S,10bR)-6a,10b-Dimethyl-7-((E)-2-(2-oxo-2,5-dihydrofuran-3-yl)vinyl)-3-phenyl-4a,5,6,6a,7,10,10a,10b-octahydro-1H-naphtho[2,1-d][1,3]dioxin-8-yl)methyl 3-Bromobenzoate]: the inhibition at 20 µM in data set [1] turned out to be 0%; in the data set with MCF-7 (breast carcinoma), 0%; in the data set with A549 (lung carcinoma) (setting [3]), 31.59 ± 0.23%; in data set [2], 0%.

Turning to `C[C@]1(CO)C2CC=C(COC(=O)c3cccc(Br)c3)[C@@H](/C=C/C3=CCOC3=O)[C@]2(C)CC[C@H]1O` (stereo partly drawn) [Compound 9e, ((1S,5R,6R,8aR)-6-Hydroxy-5-(hydroxymethyl)-5,8a-dimethyl-1-((E)-2-(2-oxo-2,5-dihydrofuran-3-yl)vinyl)-1,4,4a,5,6,7,8,8a-octahydronaphthalen-2-yl)methyl 3-Bromobenzoate], the inhibition at 20 µM in data set [1] was 0%; with MCF-7 (breast carcinoma), 1.93 ± 0.1%; with A549 (lung carcinoma) (setting [3]) it was 50.55 ± 0.17%; in data set [2], 14.1 ± 0.24%.

In the case of `C[C@@]12COC(c3ccccc3)O[C@@H]1CC[C@]1(C)C2CC=C(COC(=O)c2ccc(Br)cc2F)[C@H]1/C=C/C1=CCOC1=O` (stereo partly drawn) [Compound 8m, ((4aR,6aR,7S,10bR)-6a,10b-Dimethyl-7-((E)-2-(2-oxo-2,5-dihydrofuran-3-yl)vinyl)-3-phenyl-4a,5,6,6a,7,10,10a,10b-octahydro-1H-naphtho[2,1-d][1,3]dioxin-8-yl)methyl 4-Bromo-2-fluorobenzoate], the inhibition at 20 µM stood at 0% in data set [1], 44 ± 0.24% in the data set on MCF-7 (breast carcinoma) and 30.4 ± 0.9% in data set [2].

As for `COc1cc(C(=O)OCC2=CCC3[C@](C)(CO)[C@H](O)CC[C@@]3(C)[C@@H]2/C=C/C2=CCOC2=O)cc(OC)c1OC` (stereo partly drawn) [Compound 9k, ((1S,5R,6R,8aR)-6-Hydroxy-5-(hydroxymethyl)-5,8a-dimethyl-1-((E)-2-(2-oxo-2,5-dihydrofuran-3-yl)vinyl)-1,4,4a,5,6,7,8,8a-octahydronaphthalen-2-yl)methyl 3,4,5-Trimethoxybenzoate], the inhibition at 20 µM in the data set with MCF-7 (breast carcinoma) was found to be 41 ± 0.87%; in the data set on A549 (lung carcinoma) (setting [3]), 29.4 ± 0.82%; in data set [2], 19.8 ± 0.68%.

The term IC50 denotes the concentration that inhibits the measured activity by half. Lower therefore signals inhibition by little substance.
